This is an account of results in ChEMBL document CHEMBL1126114, “A novel orally active inhibitor of IL-1 generation: synthesis and structure-activity relationships of 3-(4-hydroxy-1-naphthalenyl)-2-propenoic acid derivatives” (J Med Chem, 1992).

Holding throughout (type): functional
Assay [1] deals with Rattus norvegicus. Nature of the assay: In vivo percent inhibition of IL-1 generation in rat CMC-LPS air pouch model at 100 uM concentration (local administration). In short, it runs like this: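 Rat air pouch: 10 mL air s.c. into the dorsum, 2% CMC-Na in saline 24 h later, then LPS 5 ng 24 h after CMC. Compound given locally in 5% EtOH-RPMI with 30% autologous serum, 100 μM final in exudate, at 30 min before and just before LPS. Exudate IL-1 (extra- plus intracellular) read by LAF at 4 h. n=5; % inhibition ± SEM.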

For another assay, the species on record is Homo sapiens. Put plainly: In vitro inhibitory activity against IL-1 generation by using human monocyte. In short, it runs like this:
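Healthy-donor peripheral mononuclear cells, adhered 1.5 h in RPMI 1640 with 10% heat-inactivated autologous serum. Adherent monocytes then stimulated with LPS 1 μg/mL for 16–18 h in 1% autologous serum with 0.1% ethanol, ± drug. Extra- plus intracellular IL-1 read by LAF assay against a recombinant human IL-1β curve. IC50 by least squares; mean of ≥2 experiments.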

Assay [2] is filed under the species Rattus norvegicus. Put plainly: In vitro inhibitory activity against IL-1 generation by using rat exudated macrophages. An outline of the steps: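 Fisher rat peritoneal exudate cells collected 4 days after i.p. 2.5% glycogen. Cells adhered 1.5 h at 37 °C in 1% normal rat serum. Adherent macrophages stimulated with LPS 1 ng/mL for 4 h ± compound. Intracellular IL-1 read by LAF assay against a recombinant human IL-1α curve. IC50 by least squares; mean of duplicates.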

Assay [3] concerns Rattus norvegicus. Put plainly: Compound was evaluated in vivo for the percent inhibition of IL-1 generation in rat CMC-LPS air pouch model at 50 mg/Kg concentration (oral administration). In short, it runs like this: (§1)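 Rat CMC-LPS air pouch: air s.c., 2% CMC-Na 24 h later, LPS 5 ng 24 h after that. Compound given orally in 0.5% methyl cellulose 2 h before LPS. Exudate collected at 4 h; IL-1 (extra- plus intracellular) read by LAF assay against a recombinant human IL-1α curve.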

Assay [4] has as its system Rattus norvegicus. Nature of the assay: Compound was evaluated in vivo for the percent inhibition of IL-1 generation in rat CMC-LPS air pouch model at 200 mg/Kg concentration (oral administration). An outline of the steps:
as §1

“And” between values parts separate entries of the source, which are not always exact repeats. Identical values can stand only once.

`COc1cc(/C=C/C(=O)O)c2ccccc2c1O` returned an Inhibition with Rattus norvegicus [1] below 25%. In addition, the values for the IC50 in the assay listed under Homo sapiens and in the assay listed under Rattus norvegicus [2] were 1.9 µM and 1.4 µM, respectively.

Take `CCc1c(OC)c(O)c2c(CC)cccc2c1/C=C/C(=O)O`: the Inhibition with Rattus norvegicus [1] was below 25%. The IC50 in the assay listed under Homo sapiens is above 10 µM.

As to `COc1cc(/C=C(/C)C(=O)O)c2cccc(C(C)C)c2c1O`, the Inhibition with Rattus norvegicus [1] is 87% and 79%. Besides, the results for the IC50 in the assay listed under Homo sapiens and in the assay filed under Rattus norvegicus [2] were 2.1 µM and 1.4 µM, respectively. Also, testing at 50 mg/kg with Rattus norvegicus [3] gave an inhibition in vivo of 29%.

For the compound `CCc1cccc2c(O)c(OC)cc(/C=C/C(=O)O)c12`, in the assay on Rattus norvegicus [1], the Inhibition turned out to be 26%. Also, the values for the IC50 in the assay listed under Homo sapiens and in the assay filed under Rattus norvegicus [2] were 1.8 µM and 5.5 µM, respectively.

Consider `COc1cc(/C=C(\C)C(=O)O)c2cccc(C(C)C)c2c1O`, for which, in the assay with Rattus norvegicus [1], the Inhibition came out at 70%. The results for the IC50 in the assay filed under Homo sapiens and in the assay listed under Rattus norvegicus [2] were below 1 µM and 1 µM, respectively. In addition, the inhibition in vivo at 200 mg/kg with Rattus norvegicus [4] is below 25%.

Regarding `CCCc1cccc2c(/C=C(/Cc3ccccc3)C(=O)O)cc(OC)c(O)c12`, the Inhibition in the assay with Rattus norvegicus [1] was 91%. In the assay filed under Rattus norvegicus [2], this compound yielded an IC50 of 1.6 µM. In the assay on Rattus norvegicus [4], the inhibition in vivo at 200 mg/kg is 51%.

As for `CCCc1cccc2c(/C=C(\CC)C(=O)O)cc(OC)c(O)c12`, the Inhibition in the assay on Rattus norvegicus [1] is reported as 91%. Also, the IC50 in the assay listed under Homo sapiens was 3.7 µM; in the assay listed under Rattus norvegicus [2], below 1 µM. In the assay on Rattus norvegicus [4], at 200 mg/kg the inhibition in vivo was 62%.

Take `COCCCc1cccc2c(/C=C/C(=O)O)cc(OC)c(O)c12`: the Inhibition in the assay on Rattus norvegicus [1] is reported as below 25%. In the assay filed under Rattus norvegicus [2], the IC50 was 6.3 µM.

In the assay with Rattus norvegicus [1], `CCCc1cccc2c(/C=C(\C)C(=O)O)cc(OC)c(O)c12` came in with an Inhibition of 91%. In the assay with Rattus norvegicus [3], this compound yielded an inhibition in vivo at 50 mg/kg below 25%. The compound further displayed an inhibition in vivo at 200 mg/kg in the assay on Rattus norvegicus [4] of 67%.

In turn, `CCc1cccc2c(/C=C(/C(=O)O)c3ccccc3)cc(OC)c(O)c12` registered an Inhibition in the assay on Rattus norvegicus [1] of 42%. Also, 2.5 µM corresponded to half-maximal inhibition in the assay filed under Rattus norvegicus [2] (IC50). The compound also returned an inhibition in vivo at 200 mg/kg in the assay with Rattus norvegicus [4] below 25%.

The compound `COc1cc(/C=C/C(=O)O)c2cccc(C(C)C)c2c1O` displayed an Inhibition in the assay on Rattus norvegicus [1] of 73%. Besides, the IC50 in the assay listed under Homo sapiens was 1.4 µM; in the assay listed under Rattus norvegicus [2], 1 µM. For the same compound, the inhibition in vivo at 200 mg/kg in the assay on Rattus norvegicus [4] is below 25%.

`CCc1cccc2c(/C=C(\Cc3ccccc3)C(=O)O)cc(OC)c(O)c12` came in with an Inhibition with Rattus norvegicus [1] of 79%. For the same compound, inhibition in the assay listed under Rattus norvegicus [2] was half-maximal at 2.3 µM (IC50). The same compound showed an inhibition in vivo at 200 mg/kg in the assay on Rattus norvegicus [4] below 25%.

`CCc1cccc2c(/C=C(\Cc3cccs3)C(=O)O)cc(OC)c(O)c12`: the Inhibition with Rattus norvegicus [1] is 44%. This compound also registered an IC50 in the assay filed under Rattus norvegicus [2] of 6.5 µM.

Turning to `CCCc1cccc2c(/C=C(/CC)C(=O)O)cc(OC)c(O)c12`, in the assay on Rattus norvegicus [1], the Inhibition is 90% and 78%. The IC50 in the assay filed under Homo sapiens and in the assay filed under Rattus norvegicus [2] was below 1 µM in each case. For the same compound, the inhibition in vivo at 50 mg/kg with Rattus norvegicus [3] amounted to 47%.

In the assay with Rattus norvegicus [1], `CCc1ccc2c(O)c(OC)cc(/C=C/C(=O)O)c2c1` returned an Inhibition below 25%. The IC50 in the assay listed under Homo sapiens worked out at 3.9 µM; in the assay listed under Rattus norvegicus [2] it was 4 µM.

The compound `COc1cc(/C=C/C(=O)O)c2cccc(C)c2c1O` registered an Inhibition in the assay on Rattus norvegicus [1] below 25%. The IC50 in the assay filed under Homo sapiens was 2.5 µM; in the assay listed under Rattus norvegicus [2] it was below 1 µM.

In turn, `CCc1cccc2c(/C=C(/Cc3ccccc3)C(=O)O)cc(OC)c(O)c12` registered an inhibition in vivo at 50 mg/kg in the assay on Rattus norvegicus [3] below 25%. The IC50 in the assay listed under Rattus norvegicus [2] was 2.1 µM.

Regarding `CCOc1cc(/C=C/C(=O)O)c2cccc(CC)c2c1O`, in the assay with Rattus norvegicus [1], the Inhibition is 75%. This compound also had an IC50 in the assay listed under Rattus norvegicus [2] of 1.4 µM.

As to `CCCCCOc1cc(/C=C/C(=O)O)c2cccc(CC)c2c1O`, the Inhibition in the assay with Rattus norvegicus [1] was determined as 33%. The IC50 is 5.3 µM in the assay filed under Homo sapiens and 2.5 µM in the assay filed under Rattus norvegicus [2].

As to `CC/C(=C/c1cc(OC)c(O)c2c(CC)cccc12)C(=O)O`, the Inhibition in the assay on Rattus norvegicus [1] was 90% and 71%. Further, the inhibition in vivo at 50 mg/kg with Rattus norvegicus [3] turned out to be 43%. This compound showed an IC50 in the assay listed under Rattus norvegicus [2] of 2.1 µM.

`CCc1c(OC)c(O)c2ccccc2c1/C=C/C(=O)O` came in with an Inhibition in the assay on Rattus norvegicus [1] below 25%. Besides, the IC50 in the assay listed under Homo sapiens and in the assay filed under Rattus norvegicus [2] was above 10 µM each time.

For `CCc1cccc2c(/C=C(\C)C(=O)O)cc(OC)c(O)c12`, in the assay with Rattus norvegicus [1], the Inhibition is reported as 85%. This compound also registered an inhibition in vivo at 200 mg/kg with Rattus norvegicus [4] of 36%.

`CC/C(=C\c1cc(OC)c(O)c2c(CC)cccc12)C(=O)O` gave an Inhibition in the assay with Rattus norvegicus [1] of 72%. In the assay listed under Rattus norvegicus [2], this compound showed an IC50 of 1.4 µM. The inhibition in vivo at 200 mg/kg with Rattus norvegicus [4] was 41%.

Regarding `CCc1cccc2c(/C(C)=C\C(=O)O)cc(OC)c(O)c12`, the Inhibition in the assay on Rattus norvegicus [1] is reported as below 25%. In the assay filed under Rattus norvegicus [2], this compound displayed an IC50 above 10 µM.

Take `CCCc1cccc2c(/C=C/C(=O)O)cc(OC)c(O)c12`: the Inhibition in the assay with Rattus norvegicus [1] was 91%. The IC50 is 2.3 µM in the assay filed under Homo sapiens and below 1 µM in the assay listed under Rattus norvegicus [2]. For the same compound, the inhibition in vivo at 50 mg/kg with Rattus norvegicus [3] was below 25%. In addition, in the assay with Rattus norvegicus [4], the inhibition in vivo at 200 mg/kg turned out to be 32%.

With `CCc1ccc2c(/C=C/C(=O)O)cc(OC)c(O)c2c1`, in the assay with Rattus norvegicus [1], the Inhibition is on record as below 25%. In addition, the IC50 came out at 4 µM in the assay filed under Homo sapiens and 4.1 µM in the assay filed under Rattus norvegicus [2].

As to `CCCC/C(=C\C(=O)O)c1cc(OC)c(O)c2c(CC)cccc12`, in the assay with Rattus norvegicus [1], the Inhibition stood at 52%. The results for the IC50 in the assay listed under Homo sapiens and in the assay listed under Rattus norvegicus [2] were 5.8 µM and above 10 µM, respectively.

Compound `CCc1cccc2c(/C=C/C(=O)O)cc(OCCOC)c(O)c12` gave an Inhibition in the assay on Rattus norvegicus [1] of 34%. In addition, the IC50 was above 10 µM in the assay listed under Homo sapiens and 3.5 µM in the assay listed under Rattus norvegicus [2].

Turning to `CCc1cccc2c(/C(C)=C/C(=O)O)cc(OC)c(O)c12`, the Inhibition in the assay with Rattus norvegicus [1] was below 25%. This compound yielded an IC50 in the assay filed under Rattus norvegicus [2] above 10 µM.

Regarding `CCCc1cccc2c(/C=C(/C)C(=O)O)cc(OC)c(O)c12`, the Inhibition in the assay on Rattus norvegicus [1] was 87% and 86%. In the assay on Rattus norvegicus [3], this compound displayed an inhibition in vivo at 50 mg/kg of 33%.

In the assay with Rattus norvegicus [1], `CCc1cccc2c(/C=C/C(=O)O)cc(OC)c(O)c12` yielded an Inhibition of 88%. Besides, the IC50 stood at 2.4 µM in the assay filed under Homo sapiens and 1.5 µM in the assay listed under Rattus norvegicus [2]. In addition, the inhibition in vivo at 200 mg/kg in the assay on Rattus norvegicus [4] was below 25%.

In turn, `CCc1cccc2c(/C=C/C(=O)O)cc(OCc3ccccc3)c(O)c12` yielded an Inhibition with Rattus norvegicus [1] of 39%. Also, the IC50 in the assay listed under Homo sapiens came to 6.7 µM; in the assay filed under Rattus norvegicus [2], 1.9 µM.
